# From PubChem
# G6PDH counter = L. mesenteroides G6PDH inhibition counter-screen. Purified L. mesenteroides G6PDH, diaphorase/resazurin coupled fluorescence, 45 min. inhibition, % at 5 µM. hit rate 0.12% among 200,000. AID 1020; in the data active = inhibition above about 50%
# Diaphorase act = diaphorase activation or chemical reduction counter-screen; hit rate 0.005% among 190,000; activation factor at 20 µM; Diaphorase/resazurin coupled assay, resorufin fluorescence, 16 min; active compounds read high; 1 = vehicle wells, 0 = NADH-free wells;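 active = diaphorase activity raised at least twofold by the compound at 20 µM; inactive = activation factor below 2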
#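 Material: purified diaphorase enzyme from Clostridium kluyveri; Also added: 0.114 mM NADH and 0.1 mM resazurin, final amounts; Doses: single compound dose of 20 µM, 1% DMSO final; Times: 16 min enzyme reaction, ambient temperature; Detection: resorufin fluorescence, excitation 544 nm, emission 590 nm; Measure: increased resorufin signal from activators or reducing compounds.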
# Diaph inh CS = diaphorase inhibition or chemical oxidation counter-screen. hit rate 0.69% among 190,000. inhibition, % at 20 µM. diaphorase resazurin-to-resorufin fluorescence, NADH, 16 min; bacterial (C. kluyveri) enzyme, not human;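 active = primary screen inhibition at 20 µM above a set limit, cut at about 50% in these data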;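 also: plate controls were DMSO with full reaction for no effect and wells lacking NADH for full effect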
#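 Assay system – diaphorase enzyme from Clostridium kluyveri · Amount – diaphorase 0.14 U/mL (working solution) · Times – reaction incubation of 16 min at room temperature · Controls – No-NADH positive control and DMSO neutral control · Signal – resorufin fluorescence 544/590 nm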
# PfG6PD inh = PfG6PD (Plasmodium falciparum) enzyme inhibition; AID 504690; hit rate 0.78% among 350,000; inhibition, % at 20 µM; PfGluPho enzyme, NADPH resazurin-diaphorase fluorescence;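 active = inhibition reaching at least a set limit at 20 µM in the primary screen, cut at about 59% in these data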;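 also: 0% = DMSO wells with substrate and 100% = DMSO wells lacking glucose-6-phosphate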
# HKDC1 inhibitor = blocks human hexokinase HKDC1 activity; recombinant HKDC1, G6PDH/diaphorase resazurin coupled fluorescence; inhibition, % at 20 µM; hit rate 0.16% among 340,000; AID 493160;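 active = inhibition above about 35% when tested at 20 µM, limit read from the data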;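 also: plate controls were DMSO wells with enzyme for no effect and DMSO wells lacking enzyme for full effect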
#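 test system = in-house recombinant HK5 (HKDC1) enzyme | amount = HKDC1 at 5 µg/mL | control set = DMSO-enzyme wells negative, buffer-substituted wells positive | compound = one dose of 20 µM, 1% DMSO | schedule = reaction time 90 min, room temperature, protected from light | technique = resorufin fluorescence at 613 nm | reagent = glucose with 1 mM ATP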
# PfGluPho conf = confirmation of Plasmodium falciparum G6PD inhibitors. shares compounds with PfG6PD inh. recombinant PfGluPho, NADPH-diaphorase-resazurin fluorescence. inhibition, % at 20 µM. hit rate 34% among 2,400. AID 504753;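 active = inhibition of at least 50% at 20 µM in any single replicate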;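 also: 0% = DMSO with substrate and 100% = DMSO lacking glucose-6-phosphate substrate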
# Diaph ctr 10uM = diaphorase inhibition or oxidation at 10 uM NADPH. shares compounds with PfG6PD inh. hit rate 39% among 820. inhibition, % at 20 µM. AID 504862. diaphorase-coupled resazurin reduction, fluorescence, NADPH 10 uM;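 active = average inhibition reaching 50% or more with the compound at 20 µM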;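 also: resorufin red fluorescence formed as diaphorase reduces resazurin using NADPH; 0% = DMSO with enzyme and 100% = DMSO without enzyme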
# Diaphorase 30uM = diaphorase inhibition or oxidation at 30 uM NADPH; inhibition, % at 20 µM; hit rate 29% among 820; Diaphorase/resazurin coupled assay, resorufin fluorescence; AID 504863; shares compounds with PfG6PD inh;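 active = inhibition averaging 50% or more, tested at 20 µM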;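 also: 0% = DMSO with enzyme and 100% = DMSO wells lacking diaphorase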
# * = called active by the depositor; / = no result given. An excerpt weighted towards active compounds, which were near 1.3% of everything screened.
SMILES,G6PDH counter,Diaphorase act,Diaph inh CS,PfG6PD inh,HKDC1 inhibitor,PfGluPho conf,others
CCNc1ccc(Br)cc(C(=O)/C=C/c2ccccc2Cl)c1=O,/,/,/,41,20,/,
COc1ccc(NC(=O)N(C)[C@H]2C[C@H]3c4[nH]c5ccc(-c6ccc(OC)cc6)cc5c4CCN3C[C@H]2[C@H](C)O)cc1,/,/,/,20,/,/,
O=C(/C=C/c1ccc(O)cc1)c1ccc(NC2=C(N3CCCCC3)C(=O)c3ccccc3C2=O)cc1,52*,0.6,36,71*,28,19,
O=C(Nc1ccc(F)cc1F)Nc1sccc1-c1nc2ccccc2s1,/,/,/,81*,-1,0,
CC(Sc1nc(N2CCOCC2)c2c(c1C#N)CC(C)(C)OC2)C(=O)Nc1ccccc1 (stereo not drawn),4,1,4,60*,-4,-10,
Oc1cccc2c(NC(=S)Nc3ccc(OC(F)F)cc3)cccc12,27,0.7,28,62*,4,-17,
O=C(Nc1cccc(Cl)c1)c1ccc(-n2cncn2)c([N+](=O)[O-])c1,-27,0.9,10,61*,-2,32,
O=[N+]([O-])c1ccc(SNc2ccccc2)c([N+](=O)[O-])c1,/,/,/,26,6,/,
Nc1nc(-c2ccc3c(c2)NC(=O)CO3)cs1,8,0.9,11,3,-6,/,
CCC(C)(C)n1nnnc1C(c1cc2cc(OC)ccc2[nH]c1=O)N1CCc2ccccc21 (stereo not drawn),-1,0.5,46,9,9,/,
Cc1ccc(-c2csc(NC(=O)c3ccc(F)cc3)c2C(=O)O)cc1,/,/,/,88*,22,44,
C[C@H]1CN(S(=O)C(C)(C)C)[C@@H](CCO)/C1=C\CCO (stereo partly drawn),/,/,/,-3,-7,/,
O=c1/c(=C\c2cccnc2)sc2nc3ccccc3n12,2,0.8,18,-8,1,/,
CN(C(=S)NC(=O)C1CC1)c1ccc(O)cc1,/,/,/,60*,2,-1,
Cc1ccc(-c2ccc(C(=O)NCc3ccc(Cl)cc3)o2)c2ccccc12,27,0.9,14,61*,21,4,
C=CCOC(=O)C1=C(C)N=c2s/c(=C3\C(=O)N(CC(=O)O)c4ccccc43)c(=O)n2C1c1ccc(OC)cc1 (stereo not drawn),/,/,/,60*,2,-7,
Cc1ccc(NC(=O)c2sc(=S)n(-c3cc(C)ccc3F)c2N)cc1,7,1,3,75*,-8,25,
CCOC(=O)c1cnc(-c2ccccc2O)nc1Cl,8,1,4,60*,-10,39,
O=c1ccn([C@@H]2O[C@H](CNCC3=Cc4cc(O)ccc4OC3)[C@@H](O)[C@H]2O)c(=O)[nH]1,/,/,/,-6,12,/,
CCOC(=O)Cc1csc(SCn2nnc3ccccc3c2=O)n1,25,1,-5,-5,-3,/,
COc1cccc(C(=O)c2c(-c3ccccc3)ncc3cc(OC)c(OC)cc23)c1,/,/,/,8,11,/,
O=C(CSc1nc2ccccc2o1)N/N=C/c1ccccc1,-2,0.9,6,69*,-6,68*,Diaph ctr 10uM=61*;Diaphorase 30uM=52*
N#Cc1ccc(N=c2ssnc2Cl)cc1,9,0.8,16,93*,-13,56*,Diaph ctr 10uM=-32;Diaphorase 30uM=-24
CC(C(=O)Nc1ccc(S(=O)(=O)N2CCCCC2)cc1)N1CCN(c2ccccn2)CC1 (stereo not drawn),2,1,-5,/,/,/,
CN1C2=C(C(=O)CC(C)(C)C2)C(c2cccs2)C2=C1CC(C)(C)CC2=O,/,/,/,21,0,/,
SMILES,G6PDH counter,Diaphorase act,Diaph inh CS,PfG6PD inh,HKDC1 inhibitor,PfGluPho conf,others
COc1cc2[nH]c(Cl)c([N+](=O)[O-])c2cc1OC,/,/,/,104*,11,21,
CCn1c(SCc2nc3scc(-c4ccccc4)c3c(=O)[nH]2)nnc1-c1cccs1,-18,0.7,34,47,9,49*,Diaph ctr 10uM=49;Diaphorase 30uM=43
CCCCCOc1ccc(/C=c2\sc3nc(=O)c(-c4ccccc4)nn3c2=O)cc1OC,-16,1,2,-24,-7,/,
COc1cc(CNc2ccc(N3CCCC3)cc2)ccc1OCc1ccccc1F,5,0.6,38,97*,3,59*,Diaph ctr 10uM=10;Diaphorase 30uM=6
CCOC(=O)c1c(NC(=O)c2ccccc2Cl)sc2c1CCc1ccccc1-2,7,0.9,10,72*,-1,28,
O=C(COC(=O)c1cc2ccccc2o1)NCc1ccco1,/,/,/,-2,-3,/,
